Results from ChEMBL document CHEMBL3421573, “Synthesis of new ent-labdane diterpene derivatives from andrographolide and evaluation on cytotoxic activities” (Bioorg Med Chem Lett, 2015).

Columns and labels:
Assay type in all cases: functional, cell-based; call rule not given here
[1] = Cytotoxicity against human NTUB1 cells after 48 hrs by MTT assay; conditions: NTUB1, 48 h
Method in brief: (§1)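 Samples dissolved in DMSO (0.1%); cis-platin included as positive control. IC50 taken as the drug concentration giving 50% growth inhibition, in µM.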

MDA-MB-231 = test: Cytotoxicity against human MDA-MB-231 cells after 48 hrs by MTT assay; method in brief: as §1
MCF7 = test: Cytotoxicity against human MCF7 cells after 48 hrs by MTT assay; method in brief: as §1
[2] = Cytotoxicity against human NP14 cells after 48 hrs by MTT assay; conditions: NP14, 48 h; method in brief: as §1
[3] = Homo sapiens, MDA-MB-231, 48 h, read-out: IC50
[4] = Homo sapiens, MCF7, 48 h, read-out: IC50

For `C=C1[C@H](O)C[C@@H]2[C@](C)(COC(=O)CC)[C@H](OC(=O)CC)CC[C@@]2(C)[C@@H]1CCc1ccoc1`, the IC50 [1] was 29.6 µM, the IC50 (MDA-MB-231; [3]) was 40.9 µM and the IC50 (MCF7; [4]) was 44 µM. The IC50 [2] was 27.7 µM.
For `C=C1CC[C@H]2[C@@](C)(CCC(=O)[C@@]2(C)CO)[C@@H]1CCc1ccoc1`, the IC50 [1] was 63.1 µM, the IC50 (MDA-MB-231; [3]) was 71.2 µM and the IC50 (MCF7; [4]) was 87.3 µM. It also gave an IC50 [2] of 43.2 µM.
`C=C1CC[C@@H]2[C@](C)(COC(=O)COc3ccccc3)[C@H](O)CC[C@@]2(C)[C@@H]1CCc1ccoc1` showed an IC50 [1] greater than 100 µM, an IC50 (MDA-MB-231; [3]) of 35 µM and an IC50 (MCF7; [4]) of 36.8 µM. The IC50 [2] was 18.6 µM.
Work on `C=C1CC[C@@H]2[C@](C)(CO)[C@H](O)CC[C@@]2(C)[C@@H]1CC(O)c1ccoc1` (some centres undefined) yielded an IC50 [1] greater than 100 µM, an IC50 (MDA-MB-231; [3]) greater than 100 µM and an IC50 (MCF7; [4]) greater than 100 µM. It also gave an IC50 [2] greater than 100 µM.
Compound `C=C1CC[C@@H]2[C@](C)(COC(=O)CC)[C@H](OC(=O)CC)CC[C@@]2(C)[C@@H]1CC(OC(=O)CC)c1ccoc1` (some centres undefined) has an IC50 [1] of 89.7 µM, an IC50 (MDA-MB-231; [3]) greater than 100 µM and an IC50 (MCF7; [4]) greater than 100 µM. The IC50 [2] was 43.1 µM.
For `C=C1CC[C@@H]2[C@](C)(CO)[C@H](O)CC[C@@]2(C)[C@@H]1CCC1=CCOC1=O` [DEOXYANDROGRAPHOLIDE], the IC50 [1] was greater than 100 µM, the IC50 (MDA-MB-231; mda-mb-231) was “Not Active” and the IC50 (MCF7; mcf7) was “Not Active”. It also gave an IC50 [2] greater than 100 µM.
`C=C1CC[C@@H]2[C@](C)(COC(=O)c3ccc([N+](=O)[O-])cc3)[C@H](O)CC[C@@]2(C)[C@@H]1CCc1ccoc1` showed an IC50 [1] of 23.8 µM, an IC50 (MDA-MB-231; [3]) of 37.5 µM and an IC50 (MCF7; [4]) of 62.1 µM. The IC50 [2] was 80.9 µM.
`C=C1CC[C@@H]2[C@](C)(COC(=O)c3ccc(OC)cc3)[C@H](O)CC[C@@]2(C)[C@@H]1CCc1ccoc1` showed an IC50 [1] of 26.3 µM, an IC50 (MDA-MB-231; [3]) of 28.6 µM and an IC50 (MCF7; [4]) of 25.2 µM. It also gave an IC50 [2] of 40.4 µM.
In the case of `C=C1CC[C@@H]2[C@](C)(CO)[C@H](O)CC[C@@]2(C)[C@@H]1C/C=C1/C(=O)OC[C@H]1O` [ANDROGRAPHOLIDE], the IC50 [1] is reported as 32.5 µM, the IC50 (MDA-MB-231; [3]) is reported as 16.6 µM and the IC50 (MCF7; [4]) is reported as 30.8 µM. The IC50 [2] was 21.2 µM.
With `C=C1CC[C@@H]2[C@](C)(COC(=O)c3ccc([N+](=O)[O-])cc3)[C@H](OC(=O)c3ccc([N+](=O)[O-])cc3)CC[C@@]2(C)[C@@H]1CCc1ccoc1` the IC50 [1] was greater than 100 µM, the IC50 (MDA-MB-231; [3]) was greater than 100 µM and the IC50 (MCF7; [4]) was greater than 100 µM. It also gave an IC50 [2] greater than 100 µM.
`C=C1CC[C@@H]2[C@](C)(CO)[C@H](O)CC[C@@]2(C)[C@@H]1CCc1ccoc1` showed an IC50 [1] of 39.8 µM, an IC50 (MDA-MB-231; [3]) greater than 100 µM and an IC50 (MCF7; [4]) of 79.5 µM. It also gave an IC50 [2] of 53.3 µM.
For `C=C1CC[C@@H]2[C@](C)(CO)[C@H](O)CC[C@@]2(C)[C@@H]1CC(O)C1=CCOC1=O` (some centres undefined), the IC50 [1] was 14.9 µM, the IC50 (MDA-MB-231; [3]) was 27.6 µM and the IC50 (MCF7; [4]) was 78 µM. The IC50 [2] was 49.4 µM.
For `C=C1CC[C@@H]2[C@](C)(COC(=O)C(Cl)Cl)[C@H](OC(=O)C(Cl)Cl)CC[C@@]2(C)[C@@H]1CCc1ccoc1`, the IC50 [1] was 11.2 µM, the IC50 (MDA-MB-231; [3]) was 2.64 µM and the IC50 (MCF7; [4]) was 22.9 µM. It also gave an IC50 [2] of 4.42 µM.
In the case of `C=C1CC[C@@H]2[C@](C)(COC(c3ccccc3)(c3ccccc3)c3ccccc3)[C@H](OC(C)=O)CC[C@@]2(C)[C@@H]1CC(OC(C)=O)C1=CCOC1=O` (some centres undefined), the IC50 [1] is reported as 8.45 µM, the IC50 (MDA-MB-231; [3]) is reported as 6.37 µM and the IC50 (MCF7; [4]) is reported as 6.41 µM. It also gave an IC50 [2] of 14.3 µM.
With `C=C1CC[C@@H]2[C@](C)(COC(=O)CC)[C@H](OC(=O)CC)CC[C@@]2(C)[C@@H]1CCc1ccoc1` the IC50 [1] was 42.9 µM, the IC50 (MDA-MB-231; [3]) was 40.4 µM and the IC50 (MCF7; [4]) was greater than 100 µM. For the same compound, the IC50 [2] was 94.2 µM.
For `C[C@]1(CO)[C@H]2CCC(=O)[C@@H](CCc3ccoc3)[C@]2(C)CC[C@H]1O`, the IC50 [1] was greater than 100 µM, the IC50 (MDA-MB-231; [3]) was 56.3 µM and the IC50 (MCF7; [4]) was greater than 100 µM. For the same compound, the IC50 [2] was greater than 100 µM.
